From ChEMBL document CHEMBL3217694, “Diaryl- and triaryl-pyrrole derivatives: inhibitors of the MDM2-p53 and MDMX-p53 protein-protein interactions†Electronic supplementary information (ESI) available: Experimental details for compound synthesis, analytical data for all compounds and intermediates. Details for the biological …” (Medchemcomm, 2013) come the findings set out here.

In assay [1] the target is E3 ubiquitin-protein ligase Mdm2 (Homo sapiens, UniProt Q00987). Put plainly: Inhibition of MDM2-p53 interaction (unknown origin) by ELISA. The procedure, abridged: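 MDM2–p53 ELISA protein–protein binding assay; IC50 values were determined in follow-up concentration–response testing.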
Assay [2] has as its target T1, E3 ubiquitin-protein ligase Mdm2/Cellular tumor antigen p53/Protein Mdm4 (Homo sapiens) (UniProt P04637+Q00987+O15151). The assay can be described thus: Inhibition of MDM2/MDMX-p53 interaction in human SJSA-1 cells expressing amplified MDM2 and wild-type p53 assessed as induction of p21 protein expression at 5 uM after 4 hrs by western blot analysis. The format is cell-based. The procedure, abridged:
(§1)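 Cell lines with defined MDM2 and p53 status were exposed to increasing compound concentrations for 4 h. p53 pathway activation (p53 and the p53-dependent proteins) was then detected by Western blotting of cell extracts.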

Assay [3] addresses T1, E3 ubiquitin-protein ligase Mdm2/Cellular tumor antigen p53/Protein Mdm4 (Homo sapiens). Put plainly: Inhibition of MDM2/MDMX-p53 interaction in human A2780 CP70 cells expressing p53 mutant gene assessed as induction of MDM2 protein expression at 0.2 to 5 uM after 4 hrs by western blot analysis. The format is cell-based. The procedure, abridged: as §1
(Immunoblotting shows a protein as a band on a membrane.)

The target is the same in assay [4]. Put plainly: Inhibition of MDM2/MDMX-p53 interaction in human A2780 CP70 cells expressing p53 mutant gene assessed as induction of p21 protein expression at 0.2 to 5 uM after 4 hrs by western blot analysis. The class given is cell-based. The procedure, abridged: as §1
Assay [5] has the same target. The assay can be described thus: Inhibition of MDM2/MDMX-p53 interaction in human A2780 cells expressing wild-type p53 assessed as induction of p21 protein expression at 0.2 to 5 uM after 4 hrs by western blot analysis. The class given is cell-based. The essentials:
as §1

Assay [6] shares this target. The assay can be described thus: Inhibition of MDM2/MDMX-p53 interaction in human SJSA-1 cells expressing amplified MDM2 and wild-type p53 assessed as induction of p53 protein expression at 5 uM after 4 hrs by western blot analysis. The format is cell-based. The procedure, abridged: as §1
For assay [7] the target is unchanged. Put plainly: Inhibition of MDM2/MDMX-p53 interaction in human A2780 cells expressing wild-type p53 assessed as induction of MDM2 protein expression at 0.2 to 5 uM after 4 hrs by western blot analysis. The class given is cell-based. The procedure, abridged:
as §1

Assay [8] has the same target. Put plainly: Inhibition of MDM2/MDMX-p53 interaction in human A2780 cells expressing wild-type p53 assessed as induction of p53 protein expression at 0.2 to 5 uM after 4 hrs by western blot analysis. The format is cell-based. The procedure, abridged:
as §1

For assay [9] the target is unchanged. Put plainly: Inhibition of MDM2/MDMX-p53 interaction in human SJSA-1 cells expressing amplified MDM2 and wild-type p53 assessed as induction of MDM2 protein expression at 5 uM after 4 hrs by western blot analysis. The class given is cell-based. The essentials: as §1
The target is the same in assay [10]. Put plainly: Inhibition of MDM2/MDMX-p53 interaction in human A2780 CP70 cells expressing p53 mutant gene assessed as induction of p53 protein expression at 0.2 to 5 uM after 4 hrs by western blot analysis. The class given is cell-based. The procedure, abridged:
as §1

Calls of active or inactive are those of the source. The rule behind the calls is not given here.

T1 sequence (O15151 whole entry, looked up): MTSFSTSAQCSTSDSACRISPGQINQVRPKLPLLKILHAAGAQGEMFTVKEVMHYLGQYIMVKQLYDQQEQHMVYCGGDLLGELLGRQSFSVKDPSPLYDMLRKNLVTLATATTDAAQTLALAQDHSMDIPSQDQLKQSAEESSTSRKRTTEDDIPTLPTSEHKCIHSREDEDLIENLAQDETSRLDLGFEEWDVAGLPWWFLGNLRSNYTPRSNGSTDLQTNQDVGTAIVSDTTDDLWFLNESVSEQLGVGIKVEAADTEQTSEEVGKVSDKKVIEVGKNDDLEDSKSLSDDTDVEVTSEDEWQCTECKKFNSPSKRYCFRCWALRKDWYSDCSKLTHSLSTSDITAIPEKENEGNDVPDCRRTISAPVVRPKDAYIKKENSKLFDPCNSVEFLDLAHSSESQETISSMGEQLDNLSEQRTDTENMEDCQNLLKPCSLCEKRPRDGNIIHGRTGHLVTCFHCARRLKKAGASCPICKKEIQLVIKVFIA
T1 sequence (P04637 whole entry, looked up): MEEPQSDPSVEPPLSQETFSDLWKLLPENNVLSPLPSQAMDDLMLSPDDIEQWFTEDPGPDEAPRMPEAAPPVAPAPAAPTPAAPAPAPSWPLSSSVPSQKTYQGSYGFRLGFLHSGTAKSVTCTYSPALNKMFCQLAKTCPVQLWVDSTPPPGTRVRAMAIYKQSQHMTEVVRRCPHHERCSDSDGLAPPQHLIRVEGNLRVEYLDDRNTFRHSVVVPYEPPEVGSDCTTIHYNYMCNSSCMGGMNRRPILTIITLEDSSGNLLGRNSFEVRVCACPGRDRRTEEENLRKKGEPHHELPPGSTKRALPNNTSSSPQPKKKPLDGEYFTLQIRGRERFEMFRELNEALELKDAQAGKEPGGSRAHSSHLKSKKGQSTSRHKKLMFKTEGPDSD
T1 sequence (Q00987 whole entry, looked up): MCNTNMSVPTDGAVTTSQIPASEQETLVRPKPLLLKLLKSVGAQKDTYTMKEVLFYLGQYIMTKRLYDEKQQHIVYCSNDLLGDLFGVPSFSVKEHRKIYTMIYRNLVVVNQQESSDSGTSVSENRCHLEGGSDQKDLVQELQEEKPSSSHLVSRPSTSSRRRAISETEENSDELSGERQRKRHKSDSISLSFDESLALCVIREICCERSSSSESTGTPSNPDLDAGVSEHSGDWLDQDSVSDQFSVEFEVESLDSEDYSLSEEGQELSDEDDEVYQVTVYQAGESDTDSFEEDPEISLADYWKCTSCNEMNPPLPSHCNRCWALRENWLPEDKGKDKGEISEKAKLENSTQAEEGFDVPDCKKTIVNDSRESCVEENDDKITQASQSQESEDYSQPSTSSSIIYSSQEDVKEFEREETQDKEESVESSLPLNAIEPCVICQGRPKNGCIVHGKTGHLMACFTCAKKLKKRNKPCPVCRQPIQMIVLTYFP

For `Cc1ccc(-n2c(C)cc(C=C3C(=O)NC(=S)NC3=O)c2C)cc1`, in assay [1], the inhibition result is “Dose-dependent effect”.
Take `CNC(=O)C(=Cc1cc(-c2ccccc2)n(-c2ccc(Cl)cc2)c1-c1ccccc1)C(=O)NC`: the inhibition entry in assay [1] is “Dose-dependent effect”.
In the case of `N#Cc1ccc(-n2c(-c3ccccc3)cc(C=C3C(=O)NC(=S)NC3=O)c2-c2ccccc2)cc1`, the inhibition entry in assay [1] is “Dose-dependent effect”.
Still for that read-out and setting: in the case of `O=C1NC(=S)NC(=O)C1=Cc1cc(-c2ccccc2)n(-c2ccc(Br)cc2)c1C1CC1` it was “Dose-dependent effect”; in that of `O=C1NC(=O)C(=Cc2cc(-c3ccccc3)n(-c3ccc([N+](=O)[O-])cc3)c2-c2ccccc2)C(=O)N1`, “Dose-dependent effect”; in that of `CC(C)(C)c1cc(C=C2C(=O)NC(=S)NC2=O)c(-c2ccccc2)n1-c1ccc(Br)cc1`, “Dose-dependent effect”.
For the compound `Cc1cc(C=C2C(=O)NC(=S)NC2=O)c(C)n1-c1sc2c(c1C#N)CCCC2`, the inhibition result in assay [2], in [6] and in assay [9] was “Active” in each case. Further, the inhibition entry in assay [3], in assay [4], in assay [5], in assay [7], in assay [8] and in [10] was “inactive” in each case.
On to `CC1(C)OC(=O)C(Cc2cc(-c3ccccc3)n(-c3ccc(Br)cc3)c2-c2ccccc2)C(=O)O1`, for which, in assay [1], the inhibition result is “Dose-dependent effect”.
As to `Cc1ccc(N2C(=O)/C(=C\c3cc(-c4ccccc4)n(-c4ccc(Cl)cc4)c3-c3ccccc3)C(=O)N(c3ccccc3)C2=S)cc1C`, in [1], the inhibition entry was “Dose-dependent effect”.
For the compound `O=C1NC(=S)N(c2ccccc2)C(=O)/C1=C/c1cc(-c2ccccc2)n(-c2ccc(Cl)cc2)c1-c1ccccc1`, the inhibition result in assay [2], in assay [5], in assay [6], in [7] and in assay [9] was “Active” in each case. Further, the inhibition entry in [1] was “Dose-dependent effect”. Further, the inhibition result in assay [3], in assay [4], in assay [8] and in assay [10] was “inactive” each time.
For the compound `COC(=O)C(=Cc1cc(-c2ccccc2)n(-c2ccc(Cl)cc2)c1-c1ccccc1)C(=O)OC`, in assay [1], the inhibition entry is “Dose-dependent effect”.
Regarding `O=C1NC(=S)NC(=O)C1=Cc1cc(-c2ccccc2)n(-c2ccc(Cl)cc2)c1-c1ccccc1`, the inhibition entry in assay [2], in assay [5], in assay [6], in assay [7] and in [9] was “Active” throughout. Further, the inhibition result in [1] was “Dose-dependent effect”. Also, the inhibition result in assay [3], in [4], in [8] and in assay [10] was “inactive” throughout.
Turning to `NC(=O)C(=Cc1cc(-c2ccccc2)n(-c2ccc(Cl)cc2)c1-c1ccccc1)C(N)=O`, the inhibition result in [1] is “Dose-dependent effect”.
In the case of `O=C1NC(=S)NC(=O)C1=Cc1cc(C2CC2)n(-c2ccc(Cl)cc2)c1-c1ccccc1`, the inhibition result in [1] is “Dose-dependent effect”.
`Cc1cc(C=C2C(=O)NC(=S)NC2=O)c(C)n1-c1ccc(Cl)cc1`: the inhibition result in assay [1] is “Dose-dependent effect”.
On the same count and under the same terms, the result for `O=C1NC(=S)NC(=O)C1=Cc1cc(-c2ccccc2)n(-c2ccc(Cl)cc2)c1C1CC1` reads “Dose-dependent effect”.
In the case of `CN1C(=O)C(=Cc2cc(-c3ccccc3)n(-c3ccc(Cl)cc3)c2-c2ccccc2)C(=O)N(C)C1=S`, the IC50 result in assay [1] is reported as “ND(Insoluble)”.
In the case of `CCOC(=O)c1ccc(-n2c(-c3ccccc3)cc(C=C3C(=O)NC(=S)NC3=O)c2-c2ccccc2)cc1`, the inhibition entry in assay [1] was “Dose-dependent effect”.
As to `Cc1cc(/C=C2\C(=O)NC(=S)N(c3ccccc3)C2=O)c(C)n1-c1ccc(Cl)cc1`, in [1], the inhibition entry was “Dose-dependent effect”.
On to `CC(C)(C)c1ccc(-n2c(-c3ccccc3)cc(C=C3C(=O)NC(=O)NC3=O)c2-c2ccccc2)cc1`, for which the inhibition entry in [1] was “Dose-dependent effect”.
With `CC(C)(C)c1cc(C=C2C(=O)NC(=S)NC2=O)c(-c2ccccc2)n1-c1ccc(Cl)cc1`, the inhibition result in assay [1] is “Dose-dependent effect”.
For the compound `O=C1NC(=O)C(=Cc2cc(-c3ccccc3)n(-c3ccc(Br)cc3)c2-c2ccccc2)C(=O)N1`, the inhibition result in [1] was “Dose-dependent effect”.
Consider `CC1(C)OC(=O)C(=Cc2cc(-c3ccccc3)n(-c3ccc(Br)cc3)c2-c2ccccc2)C(=O)O1`, for which the inhibition result in [1] was “Dose-dependent effect”.
Still for that read-out and setting: the result for `CCN1C(=O)C(=Cc2cc(-c3ccccc3)n(-c3ccc(Br)cc3)c2-c2ccccc2)C(=O)N(CC)C1=O` reads “Dose-dependent effect”.
Take `O=C1NC(=S)NC(=O)C1=Cc1cc(C2CC2)n(-c2ccc(Br)cc2)c1-c1ccccc1`: the inhibition result in assay [1] was “Dose-dependent effect”.
Consider `CCN1C(=O)C(=Cc2cc(-c3ccccc3)n(-c3ccc(Cl)cc3)c2-c2ccccc2)C(=O)N(CC)C1=S`, for which the inhibition result in assay [1] is “Dose-dependent effect”.
Same read-out and setting: the result for `O=C1NC(=S)NC(=O)C1=Cc1cc(-c2ccccc2)n(-c2ccc([N+](=O)[O-])cc2)c1-c1ccccc1` reads “Dose-dependent effect”; that for `N#Cc1ccc(-n2c(-c3ccccc3)cc(C=C3C(=O)NC(=O)NC3=O)c2-c2ccccc2)cc1`, “Dose-dependent effect”; that for `Cc1ccc(-n2c(C)cc(/C=C3\C(=O)NC(=S)N(c4ccccc4)C3=O)c2C)cc1`, “Dose-dependent effect”.
Same read-out and setting: the result for `Cc1cc(C=C2C(=O)N(c3ccccc3)C(=S)N(c3ccccc3)C2=O)c(C)n1-c1ccc(Br)cc1` reads “Dose-dependent effect”.
For `O=C(NCCO)C(=Cc1cc(-c2ccccc2)n(-c2ccc(Cl)cc2)c1-c1ccccc1)C(=O)NCCO`, in [1], the inhibition entry was “Dose-dependent effect”.
For the compound `O=C(O)/C=C/c1cc(-c2ccccc2)n(-c2ccc(Cl)cc2)c1-c1ccccc1`, the inhibition result in assay [1] was “Dose-dependent effect”.
For the compound `O=C1NC(=S)N(c2cccc(Cl)c2)C(=O)/C1=C/c1cc(-c2ccccc2)n(-c2ccc(Cl)cc2)c1-c1ccccc1`, in assay [1], the inhibition entry is “Dose-dependent effect”.
On to `O=C1NC(=O)C(=Cc2cc(-c3ccccc3)n(-c3ccc(Cl)cc3)c2-c2ccccc2)C(=O)N1`, for which the inhibition entry in [1] is “Dose-dependent effect”.
On the same count and under the same terms, the result for `CCN1C(=O)C(=Cc2cc(-c3ccccc3)n(-c3ccc(Br)cc3)c2-c2ccccc2)C(=O)N(CC)C1=S` reads “Dose-dependent effect”; that for `COc1ccc(-n2c(-c3ccccc3)cc(C=C3C(=O)NC(=O)NC3=O)c2-c2ccccc2)cc1`, “Dose-dependent effect”.
For the compound `OCC(=Cc1cc(-c2ccccc2)n(-c2ccc(Cl)cc2)c1-c1ccccc1)CO`, the inhibition result in assay [1] was “Dose-dependent effect”.
